# Test results published in ChEMBL document CHEMBL1926589, “2-Anilinonicotinyl linked 2-aminobenzothiazoles and [1,2,4]triazolo[1,5-b] [1,2,4]benzothiadiazine conjugates as potential mitochondrial apoptotic inducers” (Bioorg Med Chem, 2011).
# Calls of active or inactive are those of the source. No cut-off for these calls is given here.
# Legend:
# IMR-32 = assay: Growth inhibition of human IMR32 cells at 10 uM by sulforhodamine B assay; format: functional; conditions: read-out: GI
# Method in brief: (§1)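 Single-dose 10 µM screen by sulforhodamine B assay, reported as percent inhibition of cell proliferation. Cells grown in medium with 10% heat-inactivated FBS at 37 °C, 5% CO2, and treated at about 70% confluence or in log phase. Compounds dissolved in DMSO; controls received vehicle (<0.5% v/v).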
# SK-N-SH = assay: Growth inhibition of human SK-N-SH cells at 10 uM by sulforhodamine B assay; format: functional; conditions: read-out: GI; method in brief: as §1
# SiHa [1] = assay: Growth inhibition of human SiHa cells at 10 uM by sulforhodamine B assay; format: functional; conditions: read-out: GI; method in brief: as §1
# SW-620 = assay: Growth inhibition of human SW620 cells at 10 uM by sulforhodamine B assay; format: functional; conditions: read-out: GI; method in brief: as §1
# HCT-15 = assay: Growth inhibition of human HCT15 cells at 10 uM by sulforhodamine B assay; format: functional; conditions: read-out: GI; method in brief: as §1
# [2] = Growth inhibition of human 502713 cells at 10 uM by sulforhodamine B assay; format: functional; conditions: read-out: GI; method in brief: as §1
# DU-145 = assay: Growth inhibition of human DU145 cells at 10 uM by sulforhodamine B assay; format: functional; conditions: read-out: GI; method in brief: as §1
# A549 = assay: Growth inhibition of human A549 cells at 10 uM by sulforhodamine B assay; format: functional; conditions: read-out: GI; method in brief: as §1
# HEp-2 = assay: Growth inhibition of human Hep2 cells at 10 uM by sulforhodamine B assay; format: functional; conditions: read-out: GI; method in brief: as §1
# OVCAR-5 = assay: Growth inhibition of human OVCAR5 cells at 10 uM by sulforhodamine B assay; format: functional; conditions: read-out: GI; method in brief: as §1
# HL-60 [3] = assay: Growth inhibition of human HL60 cells after 48 hrs by MTT assay; format: functional, cell-based; conditions: HL-60, 48 h
# SiHa [4] = assay: Growth inhibition of human SiHa cells after 48 hrs by MTT assay; format: functional, cell-based
# CV-1 = assay: Growth inhibition of african green monkey CV1 cells after 48 hrs by MTT assay; format: cell-based; conditions: Chlorocebus aethiops, CV-1, 48 h
# [5] = Therapeutic ratio of IC50 for african green monkey CV1 cells to IC50 for human HL60 cells; format: ADME, cell-based, HL-60; conditions: CV1 cells and HL60 cells, read-out: Ratio IC50
# HL-60 [6] = assay: Induction of apoptosis in human HL60 cells assessed as early apoptotic cells at 1 uM after 24 hrs using Annexin V-FITC and propidium iodide staining by flow cytometry relative to control; format: functional
# Method in brief: (§2)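 HL-60 cells (1 x 10^5 per 1.5 mL) treated 24 h, washed twice in PBS and stained in binding buffer with annexin V-FITC and PI. Flow cytometry with FITC in FL-1 (530 nm) and PI in FL-2 (585 nm), using quadrant statistics: lower right taken as apoptotic, upper right as post-apoptotic necrotic. Representative of three independent experiments.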
# HL-60 [7] = assay: Induction of apoptosis in human HL60 cells assessed as non-viable necrotic cells at 1 uM after 24 hrs using Annexin V-FITC and propidium iodide staining by flow cytometry relative to control; format: functional; method in brief: as §2
# HL-60 [8] = assay: Induction of apoptosis in human HL60 cells assessed as late apoptotic cells at 1 uM after 24 hrs using Annexin V-FITC and propidium iodide staining by flow cytometry relative to control; format: functional; method in brief: as §2
# HL-60 [9] = assay: Induction of apoptosis in human HL60 cells assessed as caspase3 activation using DEVD-AFC as substrate at 1 uM after 24 hrs by fluorimetry relative to control; format: functional
# Method in brief: (§3)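 HL-60 cells (2 x 10^6) treated 24 h, washed and lysed. Caspase-3, -8 and -9 activities in lysates measured fluorometrically with a commercial caspase fluorescent assay kit. Two independent experiments, each in duplicate.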
# HL-60 [10] = assay: Induction of apoptosis in human HL60 cells assessed as caspase8 activation using IETD-AFC as substrate at 1 uM after 24 hrs by fluorimetry relative to control; format: functional; method in brief: as §3
# HL-60 [11] = assay: Induction of apoptosis in human HL60 cells assessed as caspase9 activation using LEHD-AMC as substrate at 1 uM after 24 hrs by fluorimetry relative to control; format: functional; method in brief: as §3
# HL-60 [12] = assay: Induction of apoptosis in human HL60 cells assessed as DNA ladder formation at 1 uM after 24 hrs by agarose gel electrophoresis; format: functional, cell-based
# Method in brief: (§4)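 Cells treated 24 h, then 2 x 10^6 cells lysed (Triton X-100 buffer, pH 8.0) with RNase at 37 °C for 90 min and proteinase-K at 50 °C for 1 h. DNA phenol/chloroform-extracted and ethanol-precipitated, then run on 1.8% agarose at 50 V for 1.5 h in TAE. Ladders viewed under UV.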
# HL-60 [13] = assay: Induction of apoptosis in human HL60 cells assessed as DNA ladder formation at 10 uM after 24 hrs by agarose gel electrophoresis; format: functional, cell-based; method in brief: as §4
# SiHa [14] = assay: Induction of apoptosis in human SiHa cells assessed as DNA ladder formation at 10 uM after 24 hrs by agarose gel electrophoresis; format: functional, cell-based; method in brief: as §4
# HeLa = assay: Induction of apoptosis in human HeLa cells assessed as DNA ladder formation at 10 uM after 24 hrs by agarose gel electrophoresis; format: functional, cell-based; method in brief: as §4
# HL-60 [15] = assay: Cell cycle arrest in human HL60 cells assessed as accumulation at sub-G0 phase measuring DNA damage at 1 uM after 24 hrs using propidium iodide staining by flow cytometry (reference value: 1%); format: functional
# Method in brief: (§5)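 HL-60 cells (1 x 10^5 per 1.5 mL) treated 24 h, then fixed in 70% cold ethanol at −20 °C overnight. RNase digestion (400 µg/ml) at 37 °C for 45 min, then propidium iodide (10 µg/ml) for 30 min. Flow cytometry on 10,000 events, FL2-A vs FL2-W, with doublet discrimination. Sub-G0 (hypodiploid) peak taken as apoptotic cells. Mean ± SD of three independent experiments.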
# HL-60 [16] = assay: Cell cycle arrest in human HL60 cells assessed as accumulation at G1 phase at 1 uM after 24 hrs using propidium iodide staining by flow cytometry; format: functional, cell-based; method in brief: as §5
# HL-60 [17] = assay: Cell cycle arrest in human HL60 cells assessed as accumulation at S phase at 1 uM after 24 hrs using propidium iodide staining by flow cytometry; format: functional, cell-based; method in brief: as §5
# HL-60 [18] = assay: Cell cycle arrest in human HL60 cells assessed as accumulation at G2/M phase at 1 uM after 24 hrs using propidium iodide staining by flow cytometry; format: functional, cell-based; method in brief: as §5
# HL-60 [19] = assay: Induction of apoptosis in human HL60 cells assessed as increase of reactive oxygen species level at 1 uM after 24 hrs using DCFH-DA fluorescent dye based flow cytometric analysis relative to control; format: functional
# Method in brief: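 HL-60 cells (1 x 10^5 per 1.5 mL) treated 24 h, then loaded with 10 µM H2DCFDA for 30 min at 37 °C. Washed twice in PBS and read in FL-1 (530 nm). Percentage of DCF-positive cells determined; mean ± SD of three experiments.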
# HL-60 [20] = assay: Induction of NO production in human HL60 cells at 1 uM after 24 hrs using DAF-2DA fluorescent dye based flow cytometric analysis; format: functional, cell-based
# Method in brief: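 HL-60 cells (1 x 10^5 per 1.5 mL) preloaded 30 min with 10 µM DAF-2-DA before treatment. After 24 h exposure, cells were washed and read by flow cytometry in FL-1 as NO-positive population. Mean ± SD of three independent experiments.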
# HL-60 [21] = assay: Induction of apoptosis in human HL60 cells assessed as decrease in mitochondrial membrane potential at 1 uM after 24 hrs using rhodamine 123 staining by flow cytometry; format: functional
# Method in brief: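 HL-60 cells (1 x 10^5 per 1.5 mL) treated 24 h, then stained with rhodamine-123 (5 µg/mL final) for 1 h. Washed, and propidium iodide (5 µg/mL) added just before reading. FL-1 fluorescence from 10,000 events; percentage of low Rh-123 cells taken as loss of membrane potential. Mean ± SD, n=3.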
# HL-60 [22] = assay: Inhibition of NF-kappaB expression in human HL60 cells at 1 uM after 24 hrs by Western blotting; format: functional, cell-based
# Method in brief: (§6)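 HL-60 cells treated 24 h and lysed in RIPA buffer on ice; protein measured by Bradford against a BSA standard. 50 µg resolved by SDS-PAGE and transferred to PVDF, blocked in 5% milk/TBST, then primary antibodies 1:1000 for 2 h and HRP secondary 1:1000 for 1 h. ECL detection with β-actin as loading control; bands quantified by densitometry.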
# HL-60 [23] = assay: Inhibition of survivin expression in human HL60 cells at 1 uM after 24 hrs by Western blotting; format: functional, cell-based; method in brief: as §6
# HL-60 [24] = assay: Induction of apoptosis in human HL60 cells assessed as PARP cleavage at 1 uM after 24 hrs by Western blotting; format: functional, cell-based; method in brief: as §6
# HL-60 [25] = assay: Inhibition of HSP-90 expression in human HL60 cells at 1 uM after 24 hrs by Western blotting; format: functional, cell-based; method in brief: as §6
# HL-60 [26] = assay: Inhibition of Bcl-2 expression in human HL60 cells at 1 uM after 24 hrs by Western blotting; format: functional, cell-based; method in brief: as §6
smiles,measurement,setting,value
O=C(Nc1nc2ccc([N+](=O)[O-])cc2s1)c1cccnc1Nc1ccc(F)cc1,inhibition of growth at 10 µM,IMR-32,33%
same,inhibition of growth at 10 µM,SK-N-SH,63%
same,inhibition of growth at 10 µM,SiHa [1],23%
same,inhibition of growth at 10 µM,SW-620,67%
same,inhibition of growth at 10 µM,HCT-15,55%
same,inhibition of growth at 10 µM,[2],66%
same,inhibition of growth at 10 µM,DU-145,51%
same,inhibition of growth at 10 µM,A549,18%
same,inhibition of growth at 10 µM,HEp-2,52%
same,inhibition of growth at 10 µM,OVCAR-5,53%
same,IC50,HL-60 [3],0.3 µM
same,IC50,SiHa [4],7 µM
same,IC50,CV-1,15 µM
same,selectivity ratio,[5],50
same,Activity,HL-60 [6],9%
same,Activity,HL-60 [7],45%
same,Activity,HL-60 [8],5%
same,Activity,HL-60 [9],inactive
same,Activity,HL-60 [10],inactive
same,Activity,HL-60 [11],inactive
same,Activity,HL-60 [12],Active
same,Activity,HL-60 [13],Active
same,Activity,SiHa [14],inactive
same,Activity,HeLa,inactive
same,Activity,HL-60 [15],60%
same,Activity,HL-60 [16],inactive
same,Activity,HL-60 [17],inactive
same,Activity,HL-60 [18],inactive
same,Activity,HL-60 [19],16%
same,Activity,HL-60 [20],inactive
same,Activity,HL-60 [21],Active
same,inhibition,HL-60 [22],inactive
same,inhibition,HL-60 [23],Active
same,Activity,HL-60 [24],Active
same,inhibition,HL-60 [25],Active
same,inhibition,HL-60 [26],inactive
